The values that follow come from ChEMBL document CHEMBL1153964, “Tricyclic HIV integrase inhibitors V. SAR studies on the benzyl moiety” (Bioorg Med Chem Lett, 2009).

Data set [1] can be described thus: Inhibition of HIV integrase strand transfer activity. Also noted: species or system Human immunodeficiency virus. In short, it runs like this: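 Strand transfer was run with biotinylated donor DNA bound to streptavidin-coated plates and DIG-tagged target DNA. Values are means of at least two experiments.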
For data set [2], the system named is Human immunodeficiency virus 1. Put plainly: Antiviral activity against HIV1 3B infected in human MT2 cells after 5 days by chemiluminescence in presence of fetal bovine serum. The data set is classed as functional, organism-based. Particulars: Human immunodeficiency virus 1, 3B, MT2, 120 h. In short, it runs like this: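 HIV-1 IIIB infected MT-2 cells at m.o.i. 0.01 for 3 h, then ~1.5 × 10⁴ cells per well were added to 9 fivefold serial drug dilutions in triplicate in medium with 10% FBS. Plates ran 5 days at 37 °C. CellTiter-Glo was added with 10 min room-temperature lysis, and chemiluminescence was read. Values are means of at least two experiments.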

The subject of data set [3] is Human immunodeficiency virus 1. In words: Antiviral activity against HIV1 3B infected in human MT2 cells after 5 days by chemiluminescence in presence of human serum albumin. The data set is classed as functional, organism-based. The settings on record: Human immunodeficiency virus 1, 3B, MT2, 120 h. In short, it runs like this: (§1)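 Same MT-2/HIV-1 IIIB 5-day CellTiter-Glo chemiluminescence assay in 10% FBS, with physiological HSA (35 mg/ml) and α1-AGP (1.5 mg/ml) added. Shift fold is EC50 with these serum proteins divided by EC50 in 10% FBS alone.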

The subject of data set [4] is Human immunodeficiency virus 1. In words: Ratio of EC50 for HIV1 3B in presence of human serum proteins to EC50 for HIV1 3B in presence of fetal bovine serum. The data set is classed as functional. The gist of the method:
as §1

A short description of data set [5]: Half life in iv dosed dog. The settings on record: in vivo. The data set is classed as ADME, organism-based, Canis lupus familiaris. The gist of the method: (§2)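 Rats and dogs received compound as free parent in solution (EtOH, PG, PEG400 and citric acid), at pH 3.3 for iv and pH 2.2 for oral dosing. Half-life and total body clearance come from the iv groups. Oral F (%) is from po versus iv AUC. Values are means of three animals per study.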

Data set [6] in a line: Clearance in iv dosed rat. The data set is classed as ADME, organism-based. The settings on record: in vivo. In short, it runs like this: as §2
Data set [7] is described as follows: Oral bioavailability in dog. The data set is classed as ADME, organism-based, Canis lupus familiaris. Particulars: in vivo. The gist of the method:
as §2

Data set [8] can be described thus: Clearance in iv dosed dog. The data set is classed as ADME, organism-based, Canis lupus familiaris. The settings on record: in vivo. The gist of the method: as §2
Data set [9] can be described thus: Oral bioavailability in rat. The data set is classed as ADME, organism-based. The settings on record: in vivo. The gist of the method: as §2
The nature of data set [10]: Half life in iv dosed rat. The data set is classed as ADME, organism-based. The settings on record: in vivo. In short, it runs like this:
as §2

By IC50 is commonly meant the midpoint of a concentration-inhibition curve. Low values mean inhibition by little substance, high ones a need for much substance. In general, EC50 refers to the concentration giving half of the maximal effect. Consider `CN(c1c2c(c(O)c3ncccc13)C(=O)N(Cc1ccccc1)C2)S(C)(=O)=O`, for which half-maximal inhibition in data set [1] (IC50) required 0.12 µM. Further, the EC50 in [2] is 0.035 µM.

Molecule `CN(c1c2c(c(O)c3ncccc13)C(=O)N(Cc1cccc(Cl)c1F)C2)S(C)(=O)=O` had an IC50 in [1] of 0.061 µM. In addition, the EC50 in data set [3] was 0.018 µM; in data set [2], 0.006 µM. In [4], the “Ratio EC50” value turned out to be 3.

One may read the half-life as how long it takes for the measured level to halve. Low values mean fast loss, high ones slow loss. A word on the clearance: it is the volume of plasma or blood freed of the substance per unit of time. A higher clearance goes with efficient removal. By bioavailability is commonly meant the share of a dose that reaches the circulation, judged against a reference dose that is usually intravenous. A lower bioavailability goes with poor availability. Consider `CN(c1c2c(c(O)c3ncccc13)C(=O)N(Cc1ccc(F)cc1)C2)S(C)(=O)=O`, for which the half-life in [5] was 7 h; in data set [10] it was 1.1 h. In data set [1], this molecule yielded an IC50 of 0.028 µM. For the same molecule, the figures for the clearance in data set [6] and in data set [8] were 0.28 L/h/kg and 0.4 L/h/kg, respectively. Also, the bioavailability in data set [7] was 45%; in data set [9], 15%. The EC50 was 0.0114 µM in [3] and 0.0017 µM in data set [2]. In addition, the “Ratio EC50” value in data set [4] is 6.7.

As to `CN(c1c2c(c(O)c3ncccc13)C(=O)N(Cc1ccc(F)c(Cl)c1)C2)S(C)(=O)=O`, the half-life was 7.13 h in [5] and 1.36 h in data set [10]. This molecule had an IC50 in [1] of 0.052 µM. The clearance in data set [6] is 0.23 L/h/kg; in data set [8], 0.15 L/h/kg. For the same molecule, the figures for the bioavailability in data set [7] and in [9] were 41% and 7%, respectively. Moreover, the EC50 stood at 0.012 µM in [3] and 0.0035 µM in [2]. Moreover, the “Ratio EC50” value in data set [4] worked out at 3.4.

In data set [1], `CNC(=O)c1cc(F)ccc1CN1Cc2c(c(O)c3ncccc3c2N(C)S(C)(=O)=O)C1=O` yielded an IC50 of 0.074 µM. Besides, the EC50 stood at 0.09 µM in data set [3] and 0.032 µM in data set [2]. Also, in data set [4], the “Ratio EC50” value was 2.8.

As for `CN(c1c2c(c(O)c3ncccc13)C(=O)N(Cc1cc(Cl)c(F)cc1F)C2)S(C)(=O)=O`, the values for the half-life in data set [5] and in [10] were 16 h and 1.38 h, respectively. The molecule also displayed an IC50 in data set [1] of 0.039 µM. Further, the clearance was 0.29 L/h/kg in data set [6] and 0.02 L/h/kg in [8]. Further, the bioavailability is 79% in data set [7] and 9% in data set [9]. In addition, the EC50 in data set [3] worked out at 0.017 µM; in data set [2] it was 0.006 µM. Also, the “Ratio EC50” value in data set [4] amounted to 2.8.

As to `CN(c1c2c(c(O)c3ncccc13)C(=O)N(Cc1ccc(F)c(Cl)c1F)C2)S(C)(=O)=O`, the IC50 in [1] stood at 0.135 µM. The EC50 in data set [3] was 0.018 µM; in data set [2], 0.005 µM. Besides, in data set [4], the “Ratio EC50” value is 3.6.

In [1], `Cc1nnc(C(=O)NC(C)(C)c2nc(C(=O)NCc3ccc(F)cc3)c(O)c(=O)n2C)o1` [RALTEGRAVIR] showed an IC50 of 0.04 µM. The EC50 in data set [3] came to 0.02 µM; in [2], 0.004 µM.

In [1], `CC(=O)Nc1cc(F)ccc1CN1Cc2c(c(O)c3ncccc3c2N(C)S(C)(=O)=O)C1=O` came in with an IC50 of 0.005 µM. In [2], the EC50 was determined as 0.052 µM.
